Laboratory results from ChEMBL document CHEMBL2016533, “Paviosides A-H, eight new oleane type saponins from Aesculus pavia with cytotoxic activity” (Bioorg Med Chem, 2012).
≈ marks a conversion by molar mass, not a printed value.

How the values were obtained:
J774 = experiment: Cytotoxicity against mouse J774 cells after 72 hrs by MTT assay; type: functional, cell-based; settings: J774, 72 h
How it was run: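 J774 murine monocyte/macrophage cells are kept in suspension in stirred bottles (37 °C, DMEM, 10% FBS, 25 mM HEPES, 2 mM glutamine), then plated and allowed 2 h to adhere (37 °C, 5% CO2). Medium is refreshed, 1.2 v/v serial dilutions are added, and cells incubate 72 h. MTT (5 mg/mL) is added for 3 h, then solubilized in 50% DMF/20% SDS, pH 4.5. % dead cells = 100 − (OD treated/OD control)×100.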

WEHI-164 = experiment: Cytotoxicity against mouse WEHI164 cells after 72 hrs by MTT assay; type: functional, cell-based; settings: WEHI-164, 72 h
How it was run: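 WEHI 164 murine fibrosarcoma cells are kept adherent (DMEM, 10% heat-inactivated FBS, 25 mM HEPES), then plated and allowed 2 h to adhere (37 °C, 5% CO2). Medium is refreshed, 1.2 v/v serial dilutions are added, and cells incubate 72 h. MTT (5 mg/mL) is added for 3 h, then solubilized in 50% DMF/20% SDS, pH 4.5. % dead cells = 100 − (OD treated/OD control)×100.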

Compound | IC50 (J774) [µg/mL] | IC50 (WEHI-164) [µg/mL]
C/C=C(/C)C(=O)O[C@H]1[C@H](OC(C)=O)[C@]2(CO)[C@H](O)C[C@]3(C)C(=CC[C@@H]4[C@@]5(C)CC[C@H](O[C@@H]6O[C@H](C(=O)O)[C@@H](O[C@@H]7OC[C@@H](O)[C@H](O)[C@H]7O)[C@H](O)[C@H]6O[C@@H]6OC[C@@H](O)[C@H](O)[C@H]6O)C(C)(C)[C@@H]5CC[C@]43C)[C@@H]2CC1(C)C [PAVIOSIDEF] | 2.8 (≈ 2.65 µM) | 2.3 (≈ 2.18 µM)
C/C=C(\C)C(=O)O[C@H]1[C@H](OC(C)=O)[C@]2(CO)[C@H](O)C[C@]3(C)C(=CC[C@@H]4[C@@]5(C)CC[C@H](O[C@@H]6O[C@H](C(=O)O)[C@@H](O[C@@H]7O[C@H](CO)[C@@H](O)[C@H](O)[C@H]7O)[C@H](O)[C@H]6O[C@@H]6OC[C@@H](O)[C@H](O)[C@H]6O)C(C)(C)[C@@H]5CC[C@]43C)[C@@H]2CC1(C)C [PAVIOSIDEA] | 5.7 (≈ 5.25 µM) | 4.8 (≈ 4.42 µM)
C/C=C(/C)C(=O)O[C@H]1[C@H](OC(C)=O)[C@]2(CO)[C@H](O)C[C@]3(C)C(=CC[C@@H]4[C@@]5(C)CC[C@H](O[C@@H]6O[C@H](C(=O)O)[C@@H](O[C@@H]7O[C@H](CO)[C@@H](O)[C@H](O)[C@H]7O)[C@H](O)[C@H]6O[C@@H]6OC[C@@H](O)[C@H](O)[C@H]6O)C(C)(C)[C@@H]5CC[C@]43C)[C@@H]2CC1(C)C [PAVIOSIDEB] | 5.1 (≈ 4.7 µM) | 4.9 (≈ 4.52 µM)
C/C=C(\C)C(=O)O[C@H]1[C@H](OC(C)=O)[C@]2(CO)[C@H](O)C[C@]3(C)C(=CC[C@@H]4[C@@]5(C)CC[C@H](O[C@@H]6O[C@H](C(=O)O)[C@@H](O[C@@H]7O[C@H](CO)[C@H](O)[C@H](O)[C@H]7O)[C@H](O)[C@H]6O[C@@H]6OC[C@@H](O)[C@H](O)[C@H]6O)C(C)(C)[C@@H]5CC[C@]43C)[C@@H]2CC1(C)C [PAVIOSIDEC] | 5.7 (≈ 5.25 µM) | 6.5 (≈ 5.99 µM)
C/C=C(/C)C(=O)O[C@H]1[C@H](OC(C)=O)[C@]2(CO)[C@H](O)C[C@]3(C)C(=CC[C@@H]4[C@@]5(C)CC[C@H](O[C@@H]6O[C@H](C(=O)O)[C@@H](O[C@@H]7O[C@H](CO)[C@H](O)[C@H](O)[C@H]7O)[C@H](O)[C@H]6O[C@@H]6OC[C@@H](O)[C@H](O)[C@H]6O)C(C)(C)[C@@H]5CC[C@]43C)[C@@H]2CC1(C)C [PAVIOSIDED] | 6.6 (≈ 6.08 µM) | 7.1 (≈ 6.54 µM)
C/C=C(\C)C(=O)O[C@H]1[C@H](OC(C)=O)[C@]2(CO)[C@H](O)C[C@]3(C)C(=CC[C@@H]4[C@@]5(C)CC[C@H](O[C@@H]6O[C@H](C(=O)O)[C@@H](O[C@@H]7OC[C@@H](O)[C@H](O)[C@H]7O)[C@H](O)[C@H]6O[C@@H]6OC[C@@H](O)[C@H](O)[C@H]6O)C(C)(C)[C@@H]5CC[C@]43C)[C@@H]2CC1(C)C [PAVIOSIDEE] | 2.9 (≈ 2.75 µM) | 2.1 (≈ 1.99 µM)
C/C=C(/C)C(=O)O[C@H]1[C@H](OC(C)=O)[C@]2(CO)[C@H](O)C[C@]3(C)C(=CC[C@@H]4[C@@]5(C)CC[C@H](O[C@@H]6O[C@H](C(=O)O)[C@@H](O[C@@H]7OC[C@@H](O)[C@H](O)[C@H]7O)[C@H](O)[C@H]6O[C@@H]6OC[C@@H](O)[C@H](O)[C@H]6O)[C@](C)(CO)[C@@H]5CC[C@]43C)[C@@H]2CC1(C)C [PAVIOSIDEH] | 3.5 (≈ 3.27 µM) | 3.2 (≈ 2.99 µM)
C/C=C(\C)C(=O)O[C@H]1[C@H](OC(C)=O)[C@]2(CO)[C@H](O)C[C@]3(C)C(=CC[C@@H]4[C@@]5(C)CC[C@H](O[C@@H]6O[C@H](C(=O)O)[C@@H](O[C@@H]7OC[C@@H](O)[C@H](O)[C@H]7O)[C@H](O)[C@H]6O[C@@H]6OC[C@@H](O)[C@H](O)[C@H]6O)[C@](C)(CO)[C@@H]5CC[C@]43C)[C@@H]2CC1(C)C [PAVIOSIDEG] | 3.6 (≈ 3.36 µM) | 3.5 (≈ 3.27 µM)
